# According to ChEMBL document CHEMBL4270576, “Discovery of a benzenesulfonamide-based dual inhibitor of microsomal prostaglandin E2 synthase-1 and 5-lipoxygenase that favorably modulates lipid mediator biosynthesis in inflammation” (Eur J Med Chem, 2018):
# pIC50: −log10 of the molar value.
# Tests used:
# [1] = molecular target: Cyclooxygenase (Homo sapiens, UniProt P35354+P23219); assay: Inhibition of COX1/2 (unknown origin) at 10 uM; format: protein assay
# [2] = organism: Homo sapiens; assay: Modulation of LO-mediated MaR1 level in human M2 macrophages derived from IL4-polarized human monocyte derived macrophages at 3 uM preincubated for 15 mins followed by Escherichia coli (O6:K2:H1) challenge for 90 mins by LC-MS/MS analysis
# How it was run: (§1)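 Monocytes differentiated 6 days with M-CSF (20 ng/ml), then polarized 48 h with IL-4 20 ng/ml (M2). Cells (2 × 10^6) in PBS/1 mM CaCl2 pre-incubated 15 min at 37 °C with 3 µM compound or 0.1% DMSO, then challenged with E. coli O6:K2:H1 (1:50) for 90 min. Lipid mediators extracted by SPE with deuterated internal standards and quantified by UPLC-MS/MS as % of vehicle.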
# [3] = molecular target: T1, Polyunsaturated fatty acid 5-lipoxygenase (Homo sapiens, UniProt P09917); assay: Inhibition of 5-LO in human neutrophils using arachidonic acid as substrate assessed as reduction in 5-LO product formation preincubated for 15 mins followed by substrate addition measured after 10 mins in presence of Ca2+ ionophore A23187 by HPLC analysis
# T1 sequence (P09917 whole entry): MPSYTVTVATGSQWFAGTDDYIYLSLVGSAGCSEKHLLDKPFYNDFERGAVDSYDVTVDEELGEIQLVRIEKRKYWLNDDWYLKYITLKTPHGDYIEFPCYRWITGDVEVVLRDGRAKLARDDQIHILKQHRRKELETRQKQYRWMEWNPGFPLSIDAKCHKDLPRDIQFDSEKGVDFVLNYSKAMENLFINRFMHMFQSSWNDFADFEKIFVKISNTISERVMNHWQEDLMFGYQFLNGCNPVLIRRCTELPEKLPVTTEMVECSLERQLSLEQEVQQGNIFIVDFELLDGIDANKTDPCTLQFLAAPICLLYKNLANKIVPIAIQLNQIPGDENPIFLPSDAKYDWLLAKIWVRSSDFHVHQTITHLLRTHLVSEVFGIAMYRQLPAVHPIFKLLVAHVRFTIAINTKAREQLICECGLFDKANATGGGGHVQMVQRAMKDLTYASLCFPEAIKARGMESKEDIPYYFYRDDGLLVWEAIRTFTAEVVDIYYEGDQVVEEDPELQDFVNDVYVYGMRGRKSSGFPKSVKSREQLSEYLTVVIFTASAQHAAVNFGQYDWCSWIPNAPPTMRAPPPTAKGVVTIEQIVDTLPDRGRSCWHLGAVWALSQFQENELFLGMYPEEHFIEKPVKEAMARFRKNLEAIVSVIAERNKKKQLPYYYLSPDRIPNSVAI
# How it was run: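 Human neutrophils (5 × 10^6 in 1 ml PBS with 1 mg/ml glucose) pre-incubated 15 min at 37 °C with compound or 0.1% DMSO, then activated with 1 mM CaCl2 and 2.5 µM A23187, with or without 20 µM AA; 5-LO products measured after 10 min. Residual activity at 10 µM; IC50 by nonlinear regression from 4-5 concentrations; mean ± SEM, n=3-4.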
# [4] = molecular target: T2, Polyunsaturated fatty acid lipoxygenase ALOX15 (Homo sapiens) (UniProt P16050); assay: Modulation of 15-LO-mediated 7-HDHA level in human M2 macrophages derived from IL4-polarized human monocyte derived macrophages at 3 uM preincubated for 15 mins followed by Escherichia coli (O6:K2:H1) challenge for 90 mins by LC-MS/MS analysis; how it was run: as §1
# T2 sequence (whole entry): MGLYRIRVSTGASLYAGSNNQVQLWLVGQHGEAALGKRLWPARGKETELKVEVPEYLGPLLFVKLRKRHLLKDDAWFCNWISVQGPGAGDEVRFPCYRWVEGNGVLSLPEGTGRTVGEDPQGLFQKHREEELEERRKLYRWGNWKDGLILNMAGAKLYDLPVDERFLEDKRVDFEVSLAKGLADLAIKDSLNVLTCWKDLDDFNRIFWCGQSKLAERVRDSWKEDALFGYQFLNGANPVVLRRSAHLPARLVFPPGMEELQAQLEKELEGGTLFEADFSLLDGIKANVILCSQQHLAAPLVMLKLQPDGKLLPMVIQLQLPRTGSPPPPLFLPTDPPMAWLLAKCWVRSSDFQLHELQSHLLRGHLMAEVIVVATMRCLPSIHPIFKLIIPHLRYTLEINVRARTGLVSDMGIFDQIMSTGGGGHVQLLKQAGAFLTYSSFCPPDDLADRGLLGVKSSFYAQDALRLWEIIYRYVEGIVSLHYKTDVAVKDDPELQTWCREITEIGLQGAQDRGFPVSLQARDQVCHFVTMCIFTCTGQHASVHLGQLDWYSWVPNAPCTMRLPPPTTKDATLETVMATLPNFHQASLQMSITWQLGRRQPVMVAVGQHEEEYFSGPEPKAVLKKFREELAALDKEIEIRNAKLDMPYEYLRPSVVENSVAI
# [5] = organism: Homo sapiens; assay: Modulation of LO-mediated 5,15-DiHETE level in human M2 macrophages derived from IL4-polarized human monocyte derived macrophages at 3 uM preincubated for 15 mins followed by Escherichia coli (O6:K2:H1) challenge for 90 mins by LC-MS/MS analysis; how it was run: as §1
smiles,measurement,setting,value
O=C(O)c1ccc(N(Cc2cccc(OCc3ccccc3)c2)S(=O)(=O)c2ccc(-c3ccccc3)cc2)cc1,inhibition (INH),[1],Not Active
same,Activity,[2],141%
same,pIC50,[3],6.40
same,Activity,[4],107%
same,Activity,[5],122%
